Assays:
[1] = Ex vivo biodistribution, normal tissues; type: in vivo, NSG mice; conditions: at all the time points (10, 60, 120 minutes); blocking dose had minimal effect
Method in brief: (§1)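 Female NSG mice (6–8 weeks) bearing subcutaneous CHO/hPD-L1 and parental CHO tumours received radiotracer iv in saline (from 5% DMSO/Tween 20 stock). For blocking, it was coinjected with 50 µg unmodified peptide. Mice were dissected at 10, 60 and 120 min (n = 4 per time point). Blood, tumours and tissues were weighed and gamma-counted with triplicate radioactive standards. Values are %ID/g, mean ± SEM, compared by unpaired two-tailed t test.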

[2] = Ex vivo biodistribution, SUM149 xenografts; type: in vivo, NSG mice; conditions: female, NSG, mouse, SUM149 tumor (xenograft), iv, 740 kBq, total radioactivity
Method in brief: (§2)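 Female NSG mice (6–8 weeks) with subcutaneous xenografts got 740 kBq radiotracer in 200 µL iv. The radiotracer was reconstituted in saline with 5% DMSO and Tween 20, then diluted in saline. Mice were killed at 120 min (MDAMB231 also 60 min, plus a group coinjected with 50 µg unmodified peptide). Blood, tumour and tissues were weighed and gamma-counted with triplicate standards. %ID/g reported as mean ± SEM.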

[3] = Ex vivo biodistribution, MDAMB231 xenografts; type: in vivo, NSG mice; conditions: female, NSG, mouse, MDAMB231 tumor (xenograft), iv, 740 kBq, total radioactivity
Method in brief: as §2

[4] = test system: hPD-L1, CHO, MDAMB231, SUM149, H226, and H1155 cells; test: [^18F]FPy-WL12 in vitro uptake assay; type: cell-based; conditions: blocking with 1 µM unmodified WL12; 1 hour at 37°C
Method in brief: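 Cells were lifted with non-enzymatic dissociation buffer. 1 × 10⁶ cells in PBS with 2 mM EDTA and 1% FBS were incubated with 1 µCi radiotracer for 1 h at 37°C, washed three times with cold PBS, and bound activity was gamma-counted. CHO-hPD-L1 cells were kept in F-12K/10% FBS with 2 mg/mL G418. SUM149 cells were grown in Ham's F-12/5% FBS with insulin and hydrocortisone. Runs were in triplicate, repeated three times.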

[5] = Ex vivo biodistribution, H226 xenografts; type: in vivo, NSG mice; conditions: female, NSG, mouse, H226 tumor (xenograft), iv, 740 kBq, total radioactivity
Method in brief: as §2

[6] = Ex vivo biodistribution, hPD-L1 xenografts; type: in vivo, NSG mice; conditions: female, NSG, mouse, hPD-L1 tumor (xenograft), iv, 740 kBq, total radioactivity
Method in brief: as §1

hPD-L1 tumors = test: Ex vivo biodistribution, hPD-L1 xenografts; type: in vivo, NSG mice; conditions: co-injected with 50 µg blocking dose of WL12
Method in brief: as §1

[7] = target: recombinant human PD-L1(B7-H1)-His-tag protein (human) (UniProt Q9NZQ7); test: AlphaScreen or HTRF
[8] = target: endogenous PD-L1 on MDAMB231 and H226 cells (human (endogenous in MDAMB231 and H226)) (UniProt Q9NZQ7)

In the case of `CCCC[C@H]1C(=O)N(C)[C@@H](CCCC)C(=O)N[C@@H](CCCNC(=O)c2ccc(F)nc2)C(=O)N[C@H](C(=O)NCC(N)=O)CSCC(=O)N[C@@H](Cc2ccc(O)cc2)C(=O)N(C)[C@@H](C)C(=O)N[C@@H](CC(N)=O)C(=O)N2CCC[C@H]2C(=O)N[C@@H](Cc2c[nH]cn2)C(=O)N[C@@H](CC(C)C)C(=O)N2C[C@H](O)C[C@H]2C(=O)N[C@@H](Cc2c[nH]c3ccccc23)C(=O)N[C@@H](CO)C(=O)N[C@@H](Cc2cn(C)c3ccccc23)C(=O)N1C` [[^18F]FPy-WL12], the “accumulation in liver and kidneys” value [1] is reported as “high”, the tissue uptake at 2 h [2] is reported as 1.43 ± 0.11 %ID/g and the tissue uptake at 2 h [3] is reported as 2.15 ± 0.1 %ID/g. The “[^18F]FPy-WL12 uptake in cells coincubated with unmodified WL12” value [4] was “significantly reduced”, the tissue uptake at 2 h [5] was 2.77 ± 0.31 %ID/g and the tissue uptake at 1 h [6] was 7.16 ± 1.67 %ID/g. The “reduction in the uptake in hPD-L1 tumors by blocking dose” value (hPD-L1 tumors) was 85%.
For “WL12, PD-L1-binding peptide (14-amino acid cyclic peptide)”, the IC50 [7] was 26.4 nM and the Ki [7] was 12.3 nM.
Work on “[^18F]FPy-WL12, radiotracer (WL12 acylated with 6-[^18F]fluoronicotinate) (peptide)” yielded a tumor uptake in MDAMB231 xenografts at 120 minutes, ex vivo biodistribution [8] of 2.15 %ID/g.
For “^19FPy-WL12, nonradioactive analog of the radiotracer (WL12 acylated with 6-fluoronicotinate) (peptide)”, the IC50 [7] was 31.7 nM and the Ki [7] was 14.8 nM.

From publication PMC6563393 (Molecular Imaging, 2019)
